ChEMBL document CHEMBL1933018 (Bioorg Med Chem Lett, 2012)

Legend:
Progesterone receptor = target: T1, Progesterone receptor (Homo sapiens, UniProt P06401); experiment: Antagonist activity at progesterone receptor; format: functional
T1 sequence (P06401 whole entry): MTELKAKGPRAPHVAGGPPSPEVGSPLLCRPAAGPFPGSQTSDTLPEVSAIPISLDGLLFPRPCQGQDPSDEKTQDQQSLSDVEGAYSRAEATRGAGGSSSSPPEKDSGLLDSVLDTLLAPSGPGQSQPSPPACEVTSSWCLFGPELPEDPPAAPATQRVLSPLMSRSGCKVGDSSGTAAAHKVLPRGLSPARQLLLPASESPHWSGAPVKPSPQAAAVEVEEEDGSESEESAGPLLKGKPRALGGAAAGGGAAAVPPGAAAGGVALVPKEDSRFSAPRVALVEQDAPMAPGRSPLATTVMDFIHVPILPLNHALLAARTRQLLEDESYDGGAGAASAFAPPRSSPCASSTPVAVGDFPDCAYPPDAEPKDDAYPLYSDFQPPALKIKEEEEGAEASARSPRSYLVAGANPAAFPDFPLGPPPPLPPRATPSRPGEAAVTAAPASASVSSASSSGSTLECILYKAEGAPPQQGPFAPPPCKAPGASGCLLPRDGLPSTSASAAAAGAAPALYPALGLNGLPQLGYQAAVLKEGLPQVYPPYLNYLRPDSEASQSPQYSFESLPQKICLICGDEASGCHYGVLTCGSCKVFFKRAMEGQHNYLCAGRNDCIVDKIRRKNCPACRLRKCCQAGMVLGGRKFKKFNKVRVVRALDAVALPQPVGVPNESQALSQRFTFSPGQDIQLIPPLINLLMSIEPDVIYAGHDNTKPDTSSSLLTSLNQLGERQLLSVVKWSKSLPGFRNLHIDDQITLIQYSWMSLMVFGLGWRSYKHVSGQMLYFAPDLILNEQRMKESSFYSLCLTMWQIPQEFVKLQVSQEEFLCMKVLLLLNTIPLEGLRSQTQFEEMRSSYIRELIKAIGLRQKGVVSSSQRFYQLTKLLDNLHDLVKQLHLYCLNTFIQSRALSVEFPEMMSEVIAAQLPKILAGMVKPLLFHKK

[1] = Intrinsic clearance in liver microsomes; format: ADME, Microsome; details: read-out: CLH
[2] = target: T2, Corticotropin-releasing factor receptor 1 (Homo sapiens, UniProt P34998); experiment: Antagonist activity at human recombinant CRF1 receptor expressed in CHO cells by cAMP assay; format: functional, cell-based
T2 sequence (P34998 whole entry): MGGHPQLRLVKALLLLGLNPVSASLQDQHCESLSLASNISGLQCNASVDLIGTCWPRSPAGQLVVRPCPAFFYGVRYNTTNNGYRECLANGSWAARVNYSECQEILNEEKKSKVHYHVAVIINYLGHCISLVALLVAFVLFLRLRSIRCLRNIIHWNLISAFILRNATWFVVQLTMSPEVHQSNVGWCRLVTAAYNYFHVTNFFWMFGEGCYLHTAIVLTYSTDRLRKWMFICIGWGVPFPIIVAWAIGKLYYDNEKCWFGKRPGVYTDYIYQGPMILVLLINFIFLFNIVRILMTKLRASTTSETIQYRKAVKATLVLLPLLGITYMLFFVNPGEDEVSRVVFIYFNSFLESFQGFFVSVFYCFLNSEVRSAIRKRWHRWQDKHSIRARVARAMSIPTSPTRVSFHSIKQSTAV
Outline: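 CHO cells stably expressing recombinant human CRF-1 were grown in DMEM:F12 (1:1) with 10% FBS, 400 µg/ml Geneticin and 1% Glutamax at 37 °C, 5% CO2 to 70% confluence. 10,000 cells/well in PBS with 500 µM IBMX (final) were stimulated with hCRF (108 nM final) plus test compound. cAMP was read by HitHunter cAMP II kit. Compounds were tested repeatedly over a 0.5-log serial dilution series.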

Compound | IC50 (Progesterone receptor) [nM] | microsomal CLint [1] [µL/min/mg] | Ki [2] [nM]
CC#C[C@]1(O)CC[C@H]2[C@@H]3CCC(=O)C(CCC(=O)O)=C3[C@@H](c3ccc(N(C)C=O)cc3)C[C@@]21C | 430 | – | –
CC#C[C@]1(O)CC[C@H]2[C@@H]3CCC4=CC(=O)CCC4=C3[C@@H](c3ccc(N(C)C=O)cc3)C[C@@]21C | 10 | 81 | –
CC#C[C@]1(O)CC[C@H]2[C@@H]3CCC4=CC(=O)CCC4=C3C(c3ccc(N(C)C)cc3)=C[C@@]21C | 307 | – | –
CC#C[C@]1(O)CC[C@H]2[C@@H]3CCC4=CC(=O)CCC4=C3[C@@](Cl)(c3cc(Cl)c(N(C)C)c(Cl)c3)C[C@@]21C | 771 | 76 | –
CC#C[C@]1(O)CC[C@H]2[C@@H]3CCC4=CC(=O)CCC4=C3[C@@H](c3ccc(N(C)C)cc3)C[C@@]21C [MIFEPRISTONE] | – | 92.5 | –

Next, values leading:

IC50 (Progesterone receptor) [nM] | microsomal CLint [1] [µL/min/mg] | Ki [2] [nM] | Compound
– | – | 6 | CCCCN(CC)c1nc(C)nc2c1c(C)c(CO)n2-c1c(C)cc(C)cc1C
– | – | 52 | CCCCN(CC)c1nc(C)nc2c1c(C)c(C=O)n2-c1c(C)cc(C)cc1C
– | – | 11 | CCCCN(CC)c1nc(C)nc2c1c(C)c(COC)n2-c1c(C)cc(C)cc1C
– | – | 32 | CCCCN(CC)c1nc(C)nc2c1c(C)c(C)n2-c1c(C)cc(C)cc1C [ANTALARMIN]
